Data taken from PubChem BioAssay.
Calls of active or inactive are those of the source.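 Rule for the calls, unless noted: active = viability at or below 30% in both replicate assays; inconclusive = viability at or below 30% in just one of the two assays; inactive = the rest.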

Experiments:
[1] = Her2 expression decrease, cell viability multiplex – SKBR3 breast tumor cells, AlphaScreen, ATP viability, primary screen (AID 461;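 active = Her2 level under about 52% in both replicate screens, with viability over 70% of control, limit read from the data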;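 for Her2 level: lower value means less Her2 protein in the cells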;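 for viability: percent of carrier control wells set as 100% viability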); settings: SKBR3 Her2 protein level, 18-24 h, measured here: SKBR3 viability, ATP luminescence, at 10 µM
[2] = target: Receptor tyrosine-protein kinase erbB-2 (Homo sapiens) (UniProt P04626); experiment: as above; settings: 18-24 h, at 10 µM, stronger effect = lower value
[3] = reduced viability of SK-BR-3 breast cancer cells – cell-based, 24 h, human, pilot screen (AID 572;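 active = viability at or below 10% of carrier control in both of two separate runs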;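 note: compound exposure lasted between 18 and 24 h rather than exactly 24 h; 100% = carrier-treated control wells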); settings: SK-BR-3 viability, CellTiter-Glo luminescence, at 10 µM, stronger effect = lower value
[4] = HUVEC growth inhibition – cell-based, human, primary screen (AID 575); settings: HUVEC proliferation, CellTiter-Glo luminescence, 72 h; at 10 µM; stronger effect = lower value;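 note: 100% = median of untreated cell wells with 0.1% DMSO on each plate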
Method in brief: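 Assay system: primary human umbilical vein endothelial cells / Buffer or medium: endothelial basal medium with 2% FBS plus growth supplements / Compound dosing: one dose, 10 µM final, 0.1% DMSO / Timing: 72 h treatment at 37 °C / Signal: CTG luminescence / Benchmarks: 32 DMSO-only cell-control wells (high), 32 MePR drug-control wells (low) per plate / Plate: collagen-coated 384-well format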

[5] = H69AR cell proliferation blockers – human, duplicate replicates, primary screen (AID 580;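 active = viability at or under a set limit in both replicates, limit being median viability minus 3 SD, cut at about 48% in these data, passing the limit was not always enough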;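 note: 100% = mean luminescence of untreated wells and 0% = no signal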); settings: H69AR lung tumor cells viability, ATP luminescence, 72 h; at 10 µM; stronger effect = lower value
[6] = MRP1 drug-resistance reversers in H69AR cells – cell-based, doxorubicin co-treatment, pilot screen (AID 601;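 active = viability loss from added drug above about 55%, and viability with drug at most 40%, in both replicates, limit read from the data, passing the limit was not always enough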); settings: CellTiter-Glo, 72 h, at 10 µM; for differential viability (reversal): stronger effect = higher value
[7] = yeast transport mutant growth inhibition pilot in 384-well plates, post-Golgi transport modulator project (AID 636; in the data active = inhibition above about 31%); settings: absorbance 615 nm, about 18 h, stronger effect = higher value
[8] = growth suppression of yeast trafficking mutant, preliminary HTS, modulators of trafficking downstream of Golgi apparatus project, 1536-format plate, OD 615 nm (AID 637; in the data active = inhibition above about 30%); settings: yeast transport mutant growth, absorbance 615 nm, 18 h; stronger effect = higher value
[9] = H69AR cells + 2 uM doxorubicin, measured here: viability with 2 uM doxorubicin, stronger effect = lower value
[10] = H69AR cells, compound alone cytotoxicity

Receptor tyrosine-protein kinase erbB-2 (Homo sapiens), sequence (P04626 whole entry, looked up): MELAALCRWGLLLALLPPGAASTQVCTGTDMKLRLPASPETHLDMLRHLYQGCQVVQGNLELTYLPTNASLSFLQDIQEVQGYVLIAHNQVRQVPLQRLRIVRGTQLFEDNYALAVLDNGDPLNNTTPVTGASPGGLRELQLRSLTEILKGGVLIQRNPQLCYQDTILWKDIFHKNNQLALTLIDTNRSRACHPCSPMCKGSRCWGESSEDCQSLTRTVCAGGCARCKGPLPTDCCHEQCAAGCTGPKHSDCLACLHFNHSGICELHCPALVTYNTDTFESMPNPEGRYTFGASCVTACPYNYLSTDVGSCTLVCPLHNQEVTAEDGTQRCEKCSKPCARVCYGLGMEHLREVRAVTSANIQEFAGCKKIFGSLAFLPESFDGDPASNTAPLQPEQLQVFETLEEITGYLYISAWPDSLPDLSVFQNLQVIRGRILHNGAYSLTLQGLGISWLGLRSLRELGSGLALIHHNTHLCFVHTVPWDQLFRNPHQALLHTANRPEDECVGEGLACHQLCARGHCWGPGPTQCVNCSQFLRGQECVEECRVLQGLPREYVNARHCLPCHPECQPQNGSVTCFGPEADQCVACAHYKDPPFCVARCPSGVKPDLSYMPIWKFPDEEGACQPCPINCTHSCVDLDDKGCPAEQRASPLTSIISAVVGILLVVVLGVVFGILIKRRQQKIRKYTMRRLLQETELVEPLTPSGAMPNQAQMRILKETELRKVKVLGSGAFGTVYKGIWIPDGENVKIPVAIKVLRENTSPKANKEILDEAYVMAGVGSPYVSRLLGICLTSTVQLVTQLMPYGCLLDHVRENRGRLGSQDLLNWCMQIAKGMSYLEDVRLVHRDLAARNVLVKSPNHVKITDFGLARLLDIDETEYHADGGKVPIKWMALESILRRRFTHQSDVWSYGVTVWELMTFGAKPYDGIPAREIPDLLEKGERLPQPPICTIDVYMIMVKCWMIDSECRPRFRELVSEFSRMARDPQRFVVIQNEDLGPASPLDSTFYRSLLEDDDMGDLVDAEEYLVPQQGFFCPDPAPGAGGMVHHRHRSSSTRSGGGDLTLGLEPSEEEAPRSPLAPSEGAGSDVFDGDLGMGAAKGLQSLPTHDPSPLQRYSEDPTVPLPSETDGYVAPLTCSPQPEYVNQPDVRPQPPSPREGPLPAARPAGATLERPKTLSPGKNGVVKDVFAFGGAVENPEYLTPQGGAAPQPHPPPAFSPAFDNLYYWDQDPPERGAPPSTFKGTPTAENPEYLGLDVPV

COCCNC(=O)C(c1ccc(O)cc1)N(Cc1ccco1)C(=O)CCC(=O)Nc1nccs1 (stereo not given)
viability [1]: 81.5% | Her2 level [2]: 104% (inactive) | viability [3]: 81.5% (inactive) | viability [4]: 104% (inactive) | viability [5]: 99.5% (inactive) | differential viability (reversal) ([6]; H69AR cells + 2 uM doxorubicin): 11.1% (inactive) | viability [6, 9]: 88.3% | viability [6, 10]: 99.5% | inhibition [7]: -0.81% (inactive) | inhibition [8]: -6.23% (inactive)

Cc1ccsc1C(C(=O)NC1CCCCC1)N(C(=O)Cc1cccs1)C1CC1 (stereo not given)
viability [1]: 97.5% | Her2 level [2]: 125% (inactive) | viability [3]: 97.5% (inactive) | viability [4]: 89.2% (inactive) | viability [5]: 86.4% (inactive) | differential viability (reversal) ([6]; H69AR cells + 2 uM doxorubicin): 9.3% (inactive) | viability [6, 9]: 77.1% | viability [6, 10]: 86.4% | inhibition [7]: -4.87% (inactive) | inhibition [8]: -4% (inactive)

Cc1cc(C)c(OCC(=O)Nc2ccc3c(c2)OCO3)cc1C
viability [1]: 106% | Her2 level [2]: 116% (inactive) | viability [3]: 106% (inactive) | viability [4]: 92% (inactive) | viability [5]: 84.5% (inactive) | differential viability (reversal) ([6]; H69AR cells + 2 uM doxorubicin): -3.51% (inactive) | viability [6, 9]: 88% | viability [6, 10]: 84.5% | inhibition [7]: -4% (inactive) | inhibition [8]: -11.4% (inactive)

O=C(Nc1ccc2c(c1)OCCO2)C1CCCN(S(=O)(=O)c2cnc[nH]2)C1 (stereo not given)
viability [1]: 82.5% | Her2 level [2]: 111% (inactive) | viability [3]: 82.5% (inactive) | viability [4]: 100% (inactive) | viability [5]: 94.7% (inactive) | differential viability (reversal) ([6]; H69AR cells + 2 uM doxorubicin): 8.45% (inactive) | viability [6, 9]: 86.2% | viability [6, 10]: 94.7% | inhibition [7]: -3.2% (inactive) | inhibition [8]: -3.93% (inactive)

COc1cccc(S(=O)(=O)Nc2cccnc2)c1
viability [1]: 98% | Her2 level [2]: 107% (inactive) | viability [3]: 98% (inactive) | viability [4]: 88.2% (inactive) | viability [5]: 103% (inactive) | differential viability (reversal) ([6]; H69AR cells + 2 uM doxorubicin): 12.3% (inactive) | viability [6, 9]: 90.3% | viability [6, 10]: 103% | inhibition [7]: -0.4% (inactive) | inhibition [8]: -3.71% (inactive)

Cc1ccc(-c2nnn(CC(=O)N(CC(=O)NC3CCCCC3)c3cnc4ccccc4c3)n2)o1
viability [1]: 98% | Her2 level [2]: 92% (inactive) | viability [3]: 98% (inactive) | viability [4]: 93.3% (inactive) | viability [5]: 96.5% (inactive) | differential viability (reversal) ([6]; H69AR cells + 2 uM doxorubicin): 15.9% (inactive) | viability [6, 9]: 80.6% | viability [6, 10]: 96.5% | inhibition [7]: -7.6% (inactive) | inhibition [8]: -1.61% (inactive)

CC1=C(C(=O)NC2CCC(C)CC2)C2(CCC(C)CC2)OC1=O (stereo not given)
viability [1]: 112% | Her2 level [2]: 84% (inactive) | viability [3]: 112% (inactive) | viability [4]: 96.2% (inactive) | viability [5]: 90.4% (inactive) | differential viability (reversal) ([6]; H69AR cells + 2 uM doxorubicin): -3.75% (inactive) | viability [6, 9]: 94.1% | viability [6, 10]: 90.4% | inhibition [7]: -2.27% (inactive) | inhibition [8]: -5.25% (inactive)

C#CC(CO)N(CCN(Cc1ccccc1)C(C#C)CO)Cc1ccccc1 (stereo not given)
viability [1]: 107% | Her2 level [2]: 85% (inactive) | viability [3]: 107% (inactive) | viability [4]: 79.4% (inactive) | viability [5]: 90.3% (inactive) | differential viability (reversal) ([6]; H69AR cells + 2 uM doxorubicin): 9.04% (inactive) | viability [6, 9]: 81.3% | viability [6, 10]: 90.3% | inhibition [7]: -7.16% (inactive) | inhibition [8]: 1.5% (inactive)

Cc1ccccc1NC(=O)Cc1nnc(SCC(=O)N2CCN(c3ccccc3)CC2)n1C
viability [1]: 110% | Her2 level [2]: 108% (inactive) | viability [3]: 110% (inactive) | viability [4]: 101% (inactive) | viability [5]: 98.2% (inactive) | differential viability (reversal) ([6]; H69AR cells + 2 uM doxorubicin): 5.74% (inactive) | viability [6, 9]: 92.5% | viability [6, 10]: 98.2% | inhibition [7]: -5.53% (inactive) | inhibition [8]: -6.67% (inactive)

CCOc1ccc(C(=O)N2CCN(C(=O)c3ccco3)CC2)cc1OCC
viability [1]: 110% | Her2 level [2]: 85% (inactive) | viability [3]: 110% (inactive) | viability [4]: 85.8% (inactive) | viability [5]: 94.3% (inactive) | differential viability (reversal) ([6]; H69AR cells + 2 uM doxorubicin): 0.255% (inactive) | viability [6, 9]: 94% | viability [6, 10]: 94.3% | inhibition [7]: -3.47% (inactive) | inhibition [8]: -0.79% (inactive)

CC(=O)Nc1ccc(S(=O)(=O)NCc2cn3c(C)csc3n2)cc1
viability [1]: 116% | Her2 level [2]: 106% (inactive) | viability [3]: 116% (inactive) | viability [4]: 107% (inactive) | viability [5]: 102% (inactive) | differential viability (reversal) ([6]; H69AR cells + 2 uM doxorubicin): 20.4% (inactive) | viability [6, 9]: 81.3% | viability [6, 10]: 102% | inhibition [7]: -8.31% (inactive) | inhibition [8]: -3.02% (inactive)

COc1ccccc1N1CCN(c2nc3ccccc3nc2C(C#N)C(=O)OC(C)C)CC1 (stereo not given)
viability [1]: 77% | Her2 level [2]: 112% (inactive) | viability [3]: 77% (inactive) | viability [4]: 71.6% (inactive) | viability [5]: 80.3% (inactive) | differential viability (reversal) ([6]; H69AR cells + 2 uM doxorubicin): 3.12% (inactive) | viability [6, 9]: 77.2% | viability [6, 10]: 80.3% | inhibition [7]: 1.58% (inactive) | inhibition [8]: -1.82% (inactive)

Cc1cccc(-n2c(O)c(C=Nc3ccccc3N)c(=O)[nH]c2=O)c1
viability [1]: 108% | Her2 level [2]: 94.5% (inactive) | viability [3]: 108% (inactive) | viability [4]: 88.2% (inactive) | viability [5]: 10.1% (active) | differential viability (reversal) ([6]; H69AR cells + 2 uM doxorubicin): -28.2% (inactive) | viability [6, 9]: 38.3% | viability [6, 10]: 10.1% | inhibition [7]: -5.19% (inactive) | inhibition [8]: -0.16% (inactive)

CCCCSCCCNC(=O)CS(=O)Cc1nc(-c2cccc(C)c2)oc1C (stereo not given)
viability [1]: 98.5% | Her2 level [2]: 76% (inactive) | viability [3]: 98.5% (inactive) | viability [4]: 91.9% (inactive) | viability [5]: 87.5% (inactive) | differential viability (reversal) ([6]; H69AR cells + 2 uM doxorubicin): -3.76% (inactive) | viability [6, 9]: 91.2% | viability [6, 10]: 87.5% | inhibition [7]: -1.58% (inactive) | inhibition [8]: -1% (inactive)

O=C(c1cccs1)N1CCN=C1SCc1ccccc1
viability [1]: 120% | Her2 level [2]: 74.5% (inactive) | viability [3]: 120% (inactive) | viability [4]: 60.8% (inactive) | viability [5]: 90.4% (inactive) | differential viability (reversal) ([6]; H69AR cells + 2 uM doxorubicin): 6.13% (inactive) | viability [6, 9]: 84.2% | viability [6, 10]: 90.4% | inhibition [7]: 3.51% (inactive) | inhibition [8]: -0.66% (inactive)

COc1ccccc1-c1nc(C#N)c(N2CCN(c3ccccc3)CC2)o1
viability [1]: 104% | Her2 level [2]: 79.5% (inactive) | viability [3]: 104% (inactive) | viability [4]: 70.4% (inactive) | viability [5]: 89.8% (inactive) | differential viability (reversal) ([6]; H69AR cells + 2 uM doxorubicin): 10.2% (inactive) | viability [6, 9]: 79.6% | viability [6, 10]: 89.8% | inhibition [7]: -3.68% (inactive) | inhibition [8]: 3.65% (inactive)
